In ChEMBL document CHEMBL1157168, “Potent anti-prostate cancer agents derived from a novel androgen receptor down-regulating agent” (Bioorg Med Chem, 2008):

How the values were obtained:
PC-3 = test: Cytotoxicity against human PC3 cells after 5 days by MTT assay; format: functional; conditions: PC-3, 120 h
In short: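 Growth inhibition by MTT assay with absorbance read at 560 nm. Values are means of three independent experiments.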

LNCaP [1] = test: Cytotoxicity against human LNCaP cells after 5 days by MTT assay; format: functional; conditions: 120 h
In short: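 LNCaP cells (RPMI 1640, 10% FBS, 1% penicillin/streptomycin, 37 °C, 5% CO2) seeded at 2 × 10^4 cells/well, left to adhere 24 h, then exposed to compounds in DMSO for five days, with compound and medium renewed on day 3. MTT (0.5 mg/mL) added for 2 h, formazan dissolved in DMSO, absorbance read at 560 nm. Triplicate wells, three independent experiments. GI50 from nonlinear regression.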

[2] = molecular target: T1, Androgen receptor (Homo sapiens) (UniProt P10275); test: Activity at androgen receptor expressed in human LNCaP cells assessed as decrease in dihydrotestosterone-stimulated transcriptional activity at 10 uM after 18 hrs by luciferase reporter gene assay; format: cell-based; set-up: scale not given: the % may be the effect or the level left
T1 sequence (whole entry): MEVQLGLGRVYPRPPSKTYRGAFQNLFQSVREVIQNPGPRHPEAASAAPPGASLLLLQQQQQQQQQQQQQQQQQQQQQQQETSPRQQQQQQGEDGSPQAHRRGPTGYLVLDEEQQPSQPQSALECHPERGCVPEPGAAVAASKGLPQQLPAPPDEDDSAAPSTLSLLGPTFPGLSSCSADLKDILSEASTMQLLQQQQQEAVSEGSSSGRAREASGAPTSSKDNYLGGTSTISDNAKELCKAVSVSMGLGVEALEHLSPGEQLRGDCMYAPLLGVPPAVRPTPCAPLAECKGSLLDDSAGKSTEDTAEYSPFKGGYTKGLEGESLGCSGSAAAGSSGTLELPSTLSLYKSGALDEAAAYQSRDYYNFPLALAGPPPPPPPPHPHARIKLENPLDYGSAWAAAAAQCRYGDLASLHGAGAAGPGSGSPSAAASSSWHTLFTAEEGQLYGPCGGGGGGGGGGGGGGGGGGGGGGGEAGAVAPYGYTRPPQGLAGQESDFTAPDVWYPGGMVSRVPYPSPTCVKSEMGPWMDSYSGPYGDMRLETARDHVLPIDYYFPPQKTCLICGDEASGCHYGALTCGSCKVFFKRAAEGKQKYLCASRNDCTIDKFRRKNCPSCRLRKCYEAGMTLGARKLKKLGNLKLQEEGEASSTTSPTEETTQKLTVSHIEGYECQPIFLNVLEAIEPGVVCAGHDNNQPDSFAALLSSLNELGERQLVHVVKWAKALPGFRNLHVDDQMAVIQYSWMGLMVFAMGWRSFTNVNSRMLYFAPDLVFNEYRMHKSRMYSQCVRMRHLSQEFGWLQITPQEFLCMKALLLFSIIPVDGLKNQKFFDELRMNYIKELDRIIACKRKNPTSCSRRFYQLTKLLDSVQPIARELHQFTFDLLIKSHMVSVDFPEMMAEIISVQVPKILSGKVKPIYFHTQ
In short: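 LNCaP cells transiently transfected with the probasin-driven ARR2-Luc reporter, held in steroid-free medium, then given vehicle or compound with or without 5 nM DHT for 18 h before luciferase read-out. Mean of three independent experiments.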

[3] = molecular target: T1, Androgen receptor (Homo sapiens); test: Displacement of [3H]R1881 from wild type androgen receptor expressed in human PC3 cells; format: cell-based; conditions: PC-3
[4] = molecular target: T1, Androgen receptor (Homo sapiens); test: Displacement of [3H]R1881 from mutated androgen receptor expressed in human LNCaP cells; format: cell-based
[5] = molecular target: T1, Androgen receptor (Homo sapiens); test: Displacement of [3H]R1881 from wild type androgen receptor expressed in human PC3 cells at 20 uM; format: cell-based; conditions: PC-3
[6] = molecular target: T1, Androgen receptor (Homo sapiens); test: Displacement of [3H]R1881 from wild type androgen receptor expressed in human PC3 cells at 10 uM; format: cell-based; conditions: PC-3
LNCaP [7] = test: Down regulation of androgen receptor expression in human LNCaP cells by Western blot analysis; format: functional, cell-based
In short: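 LNCaP cells cultured in T25 flasks and treated with compounds. Lysates made in 0.1 M Tris, 0.5% Triton X-100 and protease inhibitor, protein measured by Bradford assay, then run on 10% SDS-PAGE. AR detected with monoclonal AR441 (1:500) and HRP anti-mouse secondary (1:2000) by ECL. Signal normalized to β-actin.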

## Cc1ccc(NS(=O)(=O)c2ccccc2)cc1
PC-3
  GI50: 13.8 µM
LNCaP [1]
  GI50: 21.3 µM

## Cc1ccc(NS(=O)(=O)c2ccc(F)cc2)c(C(=O)O)c1
PC-3
  GI50: > 100 µM
LNCaP [1]
  GI50: 10.7 µM

## Cc1ccc(NS(=O)(=O)c2ccccc2)c(C(=O)O)c1
LNCaP [1]
  GI50: 0.0182 µM

## Cc1ccc(CNc2ccc(C)cc2)cc1
PC-3
  GI50: 29.5 µM
LNCaP [1]
  GI50: 19.1 µM

## Cc1ccc(NS(=O)(=O)c2ccc(F)cc2)c([N+](=O)[O-])c1
PC-3
  GI50: 0.85 µM
LNCaP [1]
  GI50: 0.00234 µM
[2]
  Activity: 50%
[3]
  Activity: Dose-dependent effect
[4]
  Activity: Dose-dependent effect

## Cc1ccc(N(C)S(=O)(=O)c2ccc(C)cc2)cc1
PC-3
  GI50: 44.7 µM
LNCaP [1]
  GI50: 89.2 µM

## Cc1ccc(NS(=O)(=O)c2ccc(C)cc2)cc1
PC-3
  GI50: 30.2 µM
LNCaP [1]
  GI50: 0.00145 µM
[5]
  Activity: 80%
[2]
  Activity: 80%
[6]
  Activity: 65%
[3]
  Activity: Dose-dependent effect
LNCaP [7]
  EC50: 150 µM
[4]
  Activity: Dose-dependent effect

## O=S(=O)(Nc1ccccc1)c1ccccc1 [PHENYL(PHENYLSULFONYL)AMINE]
PC-3
  GI50: > 100 µM

## Cc1ccc(NC(=O)c2ccc(C)cc2)cc1
PC-3
  GI50: 26.9 µM
LNCaP [1]
  GI50: 55 µM

## Cc1ccc(S(=O)(=O)Nc2ccc(C)cc2[N+](=O)[O-])cc1
PC-3
  GI50: 43.7 µM
LNCaP [1]
  GI50: 39.8 µM

## Cc1ccc(NS(=O)(=O)c2ccccc2)c([N+](=O)[O-])c1
PC-3
  GI50: 60.2 µM
LNCaP [1]
  GI50: 0.00295 µM

## O=[N+]([O-])c1ccccc1NS(=O)(=O)c1ccccc1
PC-3
  GI50: 22.9 µM
LNCaP [1]
  GI50: 0.0148 µM

## Cc1ccc(S(=O)(=O)Nc2ccccc2[N+](=O)[O-])cc1
PC-3
  GI50: 50.1 µM
LNCaP [1]
  GI50: 0.083 µM
LNCaP [7]
  EC50: > 150 µM

## Cc1ccc(-c2nnn[nH]2)c(NS(=O)(=O)c2ccc(F)cc2)c1
PC-3
  GI50: > 100 µM
LNCaP [1]
  GI50: > 100 µM

## Cc1ccc(NCc2ccccc2)cc1 [N-BENZYL-4-METHYLANILINE]
PC-3
  GI50: 52.4 µM
LNCaP [1]
  GI50: > 100 µM

## Cc1ccc(S(=O)(=O)Nc2ccccc2)cc1
PC-3
  GI50: 38.9 µM
LNCaP [1]
  GI50: 24 µM

## Cc1ccc(C#N)c(NS(=O)(=O)c2ccc(F)cc2)c1
PC-3
  GI50: > 100 µM
LNCaP [1]
  GI50: 30.2 µM
